{"source": "ChEMBL document CHEMBL1122224", "about": "“Synthesis and gastric antisecretory properties of 4,5-unsaturated derivatives of 15-deoxy-16-hydroxy-16-methylprostaglandin E1” (J Med Chem, 1983)", "key": {"[1]": {"test": "Ratio of ED50 of diarrheal effect to antisecretory effect", "type": "ADME", "details": "read-out: Therapeutic index", "summary_of_the_method": "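Ratio of the oral diarrheal ED50 in fasted male rats to the ig antisecretory ED50 in histamine-stimulated gastric-fistula dogs.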"}, "[2]": {"system": "Rattus norvegicus", "test": "Diarrheal effect after ig administration in rats", "type": "functional", "details": "po", "summary_of_the_method": "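Male Charles River rats, 210–230 g, are fasted 24 h and housed singly. Logarithmically graded oral PG doses are given, N = 6–12. Diarrhea is scored all-or-none at hourly intervals up to 8 h after dosing, and an ED50 is derived.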"}, "[3]": {"system": "Canis familiaris", "test": "Antisecretory activity after ig administration in histamine-stimulated gastric fistula dogs; Range is 4.5-10.0", "type": "functional", "details": "Canis lupus familiaris, Stomach, po", "summary_of_the_method": "(§1)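 Conscious gastric-fistula dogs, fasted 18 h, in Pavlov stands with iv 0.15 M NaCl. After basal collection, histamine is infused iv at 1.0 mg/h (about 6.5 mL/h). At the steady-state plateau, the PG is given intragastrically through a dosing plug and the cannula is closed 30 min. Collections are then taken every 15 min and titrated with 0.1 N NaOH to pH 7.0.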"}, "[4]": {"system": "Canis familiaris", "test": "Antisecretory activity after iv administration in histamine-stimulated Heidenhain pouch dogs; Range is 0.3-1.0", "type": "functional", "details": "Canis lupus familiaris", "summary_of_the_method": "(§2)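 Conscious Heidenhain-pouch dogs, fasted 18 h, with iv saline. Histamine is infused at 1.0 mg/h (about 13.0 mL/h) to a steady plateau. A single iv bolus of PG follows, from ethanol stock diluted in isoosmotic phosphate buffer (≤20% alcohol). Doses are log-spaced, usually 0.1–100 μg/kg, with ≥2 dogs per dose. Acid is measured by titration to pH 7.0 in 15-min samples; ED50 is the 50% inhibition of total acid output.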"}, "[5]": {"system": "Canis familiaris", "test": "Antisecretory activity after ig administration in histamine-stimulated gastric fistula dogs; Range is 2.4-3.0", "type": "functional", "details": "Canis lupus familiaris, Stomach, po", "summary_of_the_method": "as §1"}, "[6]": {"system": "Canis familiaris", "test": "Antisecretory activity after iv administration in histamine-stimulated Heidenhain pouch dogs.", "type": "functional", "details": "Canis lupus familiaris", "summary_of_the_method": "as §2"}, "[7]": {"system": "Canis familiaris", "test": "Antisecretory activity after ig administration in histamine-stimulated gastric fistula dogs; Range is 6.5-10.0", "type": "functional", "details": "Canis lupus familiaris, Stomach, po", "summary_of_the_method": "as §1"}, "[8]": {"system": "Canis familiaris", "test": "Antisecretory activity after ig administration in histamine-stimulated gastric fistula dogs; Range is 0.3-1.0", "type": "functional", "details": "Canis lupus familiaris, Stomach, po", "summary_of_the_method": "as §1"}, "[9]": {"system": "Canis familiaris", "test": "Antisecretory activity after iv administration in histamine-stimulated Heidenhain pouch dogs; Range is 0.1-0.3", "type": "functional", "details": "Canis lupus familiaris", "summary_of_the_method": "as §2"}, "[10]": {"system": "Canis familiaris", "test": "Antisecretory activity after ig administration in histamine-stimulated gastric fistula dogs; Range is 5.5-10.0", "type": "functional", "details": "Canis lupus familiaris, Stomach, po", "summary_of_the_method": "as §1"}}, "data": [{"smiles": "CCCCC(C)(O)C/C=C/[C@H]1[C@H](O)CC(=O)[C@@H]1C/C=C\\CCCC(=O)OC", "note": "(stereo not given in full)", "values": [{"measurement": "selectivity ratio", "setting": "[1]", "value": 27.6}, {"measurement": "ED50", "setting": "[2]", "value": 124, "unit": "µg/kg"}, {"measurement": "ED50", "setting": "[3]", "value": 4.5, "unit": "µg/kg"}, {"measurement": "ED50", "setting": "[4]", "value": 0.3, "unit": "µg/kg"}]}, {"smiles": "CCCCC(C)(C)[C@H](O)/C=C/C1[C@H](O)CC(=O)[C@@H]1C/C=C\\CCCC(=O)OC", "note": "(stereo not given in full)", "values": [{"measurement": "ED50", "setting": "[5]", "value": 2.4, "unit": "µg/kg"}, {"measurement": "selectivity ratio", "setting": "[1]", "value": 4.2}, {"measurement": "ED50", "setting": "[2]", "value": 10, "unit": "µg/kg"}]}, {"smiles": "CCCCC(C)(O)C/C=C/[C@H]1[C@H](O)CC(=O)[C@@H]1CCC#CCCC(=O)OC", "note": "(stereo not given in full)", "values": [{"measurement": "ED50", "setting": "[6]", "value": "> 100", "unit": "µg/kg"}]}, {"smiles": "CCCCC(C)(O)C/C=C/[C@H]1[C@H](O)CC(=O)[C@@H]1CC/C=C/CCC(=O)OC", "note": "(stereo not given in full)", "values": [{"measurement": "ED50", "setting": "[6]", "value": 10, "unit": "µg/kg"}]}, {"smiles": "CCCCC[C@](C)(O)/C=C/C1[C@H](O)CC(=O)[C@@H]1C/C=C\\CCCC(=O)OC", "note": "(stereo not given in full)", "values": [{"measurement": "selectivity ratio", "setting": "[1]", "value": 4.2}, {"measurement": "ED50", "setting": "[2]", "value": 27, "unit": "µg/kg"}, {"measurement": "ED50", "setting": "[7]", "value": 6.5, "unit": "µg/kg"}]}, {"smiles": "CCCCC(C)(O)C/C=C/[C@H]1[C@H](O)CC(=O)[C@@H]1CC/C=C\\CCC(=O)OC", "note": "(stereo not given in full) [ENISOPROST]", "values": [{"measurement": "selectivity ratio", "setting": "[1]", "value": 208}, {"measurement": "ED50", "setting": "[2]", "value": 62, "unit": "µg/kg"}, {"measurement": "ED50", "setting": "[8]", "value": 0.3, "unit": "µg/kg"}, {"measurement": "ED50", "setting": "[9]", "value": 0.1, "unit": "µg/kg"}]}, {"smiles": "CCCCC(C)(O)C/C=C/[C@H]1[C@H](O)CC(=O)[C@@H]1CCCCCCC(=O)OC", "note": "(stereo not given in full) [MISOPROSTOL]", "values": [{"measurement": "selectivity ratio", "setting": "[1]", "value": 66.5}, {"measurement": "ED50", "setting": "[2]", "value": 366, "unit": "µg/kg"}, {"measurement": "ED50", "setting": "[10]", "value": 5.5, "unit": "µg/kg"}, {"measurement": "ED50", "setting": "[4]", "value": 0.3, "unit": "µg/kg"}]}]}
